We go through one compound from ChEMBL document CHEMBL3414479, “Structure-based lead optimization and biological evaluation of BAX direct activators as novel potential anticancer agents” (J Med Chem, 2015).

In general, EC50 refers to the concentration giving half of the maximal effect. For orientation: Ki means a dissociation constant, usually derived from enzyme kinetics or from competition with a known ligand.

Activity calls are given as the source filed them. The calls are words filed in the database; no cut-off is given here. Where only a bound is given, the exact number is not on record here.

Data set [1] relates to MEF. As to the kind of experiment: Induction of apoptosis in Bad-deficient MEF assessed as appearance of fragmented nuclei and cell membrane blebbing after 24 hrs by DAPI staining. Particulars: Mus musculus. It counts as functional, cell-based. The essentials: (§1)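 MEF wild-type or knockout clones (Bcl2, Bad, Bid, Bak, Bax, Bax/Bak) treated 24 h with compound (15 µM for single-concentration data) or 0.1% DMSO vehicle; apoptosis scored by fragmented nuclei and membrane blebbing. EC50 values are means of three experiments with s.d.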

The next data set has as its target Bcl-2-like protein 1 (Homo sapiens, UniProt Q07817). The data set can be described thus: Displacement of FITC-BIM from recombinant human Bcl-XL expressed in Escherichia coli after 30 mins by fluorescence polarization assay. Summed up:
(§2)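 Fluorescence polarization competition: serial compound dilutions in 20 mM Hepes-KOH pH 7.4, 150 mM NaCl with 50 nM FITC-BIM; after 5 min, E. coli-expressed recombinant protein added at 1 µM; polarization read after 30 min incubation. Triplicates; Ki from nonlinear regression of competitive binding curves.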

Data set [2] is described as follows: Cytotoxicity against C57BL/6J mouse primary splenocytes assessed as effect on apoptosis rate at 10 uM after 72 hrs by DAPI staining. It counts as cell-based. Particulars: splenocyte. Summed up: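 Primary splenocytes exposed 72 hours to 10 µM; apoptosis rate determined by counting apoptotic nuclei; mean with s.d. reported.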
Data set [3] deals with Lewis lung carcinoma cell line. As to the kind of experiment: Antitumor activity against mouse LLC1 cells allografted in C57BL/6J mouse assessed as reduction of tumor lesions at 1 mg/kg, ip qd administered from day 14 to 17 post tumor implantation measured on day 17 by hematoxylin and eosin staining-based microscopic analysis. It counts as functional, organism-based. On the set-up: dose 1 mg/kg. Summed up:
(§3)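 LLC1 cells injected via tail vein on day 0; from day 14 to day 17 mice given intraperitoneal injection once daily at 1 mg/kg, vehicle 1% DMSO; euthanized day 17. Lungs inspected visually, and H&E-stained lung sections scored as tumor burden to lung area ratio versus vehicle controls.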

Data set [4] has as its system MEF. As to the kind of experiment: Induction of apoptosis in Bcl2-deficient MEF assessed as appearance of fragmented nuclei and cell membrane blebbing after 24 hrs by DAPI staining. The data set is classed as functional, cell-based. As to conditions: Mus musculus. Summed up:
as §1

The test system of data set [5] is Mus musculus. The data set can be described thus: Toxicity in C57BL/6J mouse allografted with mouse LLC1 cells assessed as evidence of gross toxicity at 1 mg/kg, ip qd administered from day 14 to 17 post tumor implantation measured during compound dosing. The data set is classed as organism-based. On the set-up: dose 1 mg/kg, route intraperitoneal. As to conditions: in vivo.

Data set [6] deals with Mus musculus. As to the kind of experiment: Toxicity in C57BL/6J mouse allografted with mouse LLC1 cells assessed as change in body weight at 1 mg/kg, ip qd administered from day 14 to 17 post tumor implantation measured during compound dosing. On the set-up: dose 1 mg/kg, route intraperitoneal. As to conditions: in vivo. It counts as organism-based.
The test system of data set [7] is MEF. The data set can be described thus: Induction of apoptosis in Bax/Bak-deficient MEF assessed as appearance of fragmented nuclei and cell membrane blebbing after 24 hrs by DAPI staining. It counts as functional, cell-based. As to conditions: Mus musculus. The essentials:
as §1

Data set [8] has as its system MEF. The data set can be described thus: Induction of apoptosis in Bak-deficient MEF assessed as appearance of fragmented nuclei and cell membrane blebbing after 24 hrs by DAPI staining. Particulars: Mus musculus. The data set is classed as functional, cell-based. Summed up:
as §1

Data set [9] deals with Mus musculus. The data set can be described thus: In vivo activation of Bax in mouse LLC1 cells allografted in C57BL/6J mouse at 1 mg/kg, ip qd administered from day 14 to 17 post tumor implantation measured on day 17 by immunoprecipitation assay. It counts as functional, organism-based. On the set-up: dose 1 mg/kg. Summed up:
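Mice carrying tail-vein-injected LLC1 lung tumors received 1 mg/kg intraperitoneally once daily days 14–17 (vehicle 1% DMSO); on day 17 lung lysates were immunoprecipitated with conformation-specific anti-BAX 6A7 antibody to detect activated BAX.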

The species named for data set [10] is Mus musculus. As to the kind of experiment: Toxicity in C57BL/6J mouse assessed as effect on femoral muscle. The data set is classed as organism-based, Muscle tissue. Particulars: in vivo.
Data set [11] concerns MEF. As to the kind of experiment: Induction of apoptosis in Bid-deficient MEF assessed as appearance of fragmented nuclei and cell membrane blebbing after 24 hrs by DAPI staining. The data set is classed as functional, cell-based. Particulars: Mus musculus. The essentials: as §1
The subject of data set [12] is MEF. The data set can be described thus: Induction of apoptosis in MEF assessed as appearance of cell membrane blebbing at 15 uM after 24 hrs by DAPI staining in presence of caspase inhibitor Ac-DEVD-CHO. It counts as functional, cell-based. As to conditions: Mus musculus. Summed up: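 MEF cells treated 24 h at 15 µM in presence of caspase inhibitor Ac-DEVD-CHO (10 µM); cell membrane blebbing assessed by microscopy.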

Data set [13] relates to MEF. As to the kind of experiment: Induction of apoptosis in wild-type MEF assessed as appearance of fragmented nuclei and cell membrane blebbing after 24 hrs by DAPI staining. The data set is classed as functional, cell-based. Particulars: Mus musculus. The essentials:
as §1

The test system of data set [14] is Mus musculus. The data set can be described thus: Toxicity in C57BL/6J mouse allografted with mouse LLC1 cells assessed as mortality at 1 mg/kg, ip qd administered from day 14 to 17 post tumor implantation measured during compound dosing. As to conditions: in vivo. It counts as organism-based. More on the design: dose 1 mg/kg, route intraperitoneal.
Data set [15] concerns the target Apoptosis regulator Bcl-2 (Homo sapiens, UniProt P10415). As to the kind of experiment: Displacement of FITC-BIM from recombinant human Bcl-2 expressed in Escherichia coli after 30 mins by fluorescence polarization assay. The essentials: as §2
Data set [16] is filed under the species Mus musculus. The data set can be described thus: Toxicity in C57BL/6J mouse assessed as effect on lung. The data set is classed as organism-based. Particulars: in vivo.
The subject of data set [17] is MEF. As to the kind of experiment: Induction of apoptosis in Bax-deficient MEF assessed as appearance of fragmented nuclei and cell membrane blebbing after 24 hrs by DAPI staining. It counts as functional, cell-based. Particulars: Mus musculus. The essentials:
as §1

The species named for data set [18] is Mus musculus. As to the kind of experiment: Toxicity in C57BL/6J mouse assessed as effect on heart. It counts as organism-based. Particulars: in vivo.
Data set [19] relates to Lewis lung carcinoma cell line. The data set can be described thus: Antitumor activity against mouse LLC1 cells allografted in C57BL/6J mouse assessed as decrease in ratio of tumor burden to lung area at 1 mg/kg, ip qd administered from day 14 to 17 post tumor implantation measured on day 17 by hematoxylin and eosin staining-based microscopic analysis relative to control. The data set is classed as functional. More on the design: scale not given: the % may be the effect or the level left. Particulars: route intraperitoneal. Summed up:
as §3

The subject of data set [20] is Mus musculus. The data set can be described thus: Toxicity in C57BL/6J mouse allografted with mouse LLC1 cells assessed as evidence of behavioral side effect at 1 mg/kg, ip qd administered from day 14 to 17 post tumor implantation measured during compound dosing. More on the design: dose 1 mg/kg, route intraperitoneal. As to conditions: in vivo. It counts as organism-based.

Chain of Bcl-2-like protein 1 (Q07817 whole entry): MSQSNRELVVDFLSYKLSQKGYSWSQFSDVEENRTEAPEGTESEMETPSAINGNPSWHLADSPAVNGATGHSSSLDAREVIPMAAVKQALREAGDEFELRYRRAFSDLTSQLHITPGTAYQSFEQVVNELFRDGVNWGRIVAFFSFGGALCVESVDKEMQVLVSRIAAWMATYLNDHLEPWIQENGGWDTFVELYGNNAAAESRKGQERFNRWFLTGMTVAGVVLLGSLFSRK
Chain of Apoptosis regulator Bcl-2 (P10415 whole entry): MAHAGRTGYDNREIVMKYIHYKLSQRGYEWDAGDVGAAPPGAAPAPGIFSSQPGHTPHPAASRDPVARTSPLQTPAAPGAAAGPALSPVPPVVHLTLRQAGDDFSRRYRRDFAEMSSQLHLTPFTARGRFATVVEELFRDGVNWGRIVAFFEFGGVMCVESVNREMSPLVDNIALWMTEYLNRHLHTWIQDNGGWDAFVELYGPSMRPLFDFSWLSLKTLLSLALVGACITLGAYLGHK

As to `CCOc1ccccc1N/N=C1\C(=O)N(c2cc(O)cc(-c3ccc(N(C)C)cc3)c2)N=C1C`, the EC50 in the data set with MEF [1] is 800 nM; with MEF [4], 600 nM; in the data set on MEF [7], over 50000 nM; in the data set with MEF [8], 1300 nM; in the data set with MEF [11] it was 700 nM; in the data set with MEF [13] it was 1100 nM. Moreover, the 50% effective concentration (EC50) in the data set with MEF [17] is over 50000 nM. The inhibitory constant (Ki) at Bcl-2-like protein 1 was over 100000 nM; in [15] it was 12000 nM. Also, the Activity entry (in data set [2]; in the data set with Mus musculus [5]; in the data set on Mus musculus [6]; in the data set filed under Mus musculus [10]; in the data set with Mus musculus [14]; in the data set listed under Mus musculus [16]) was “Non-toxic” in each case. Also, the Activity result is given as “Non-toxic” in the data set listed under Mus musculus [18], 50% in data set [19] and “Non-toxic” with Mus musculus [20]. In addition, the outcome (in data set [3]; in the data set on Mus musculus [9]) was Active. In addition, in the data set on MEF [12], the outcome was inactive.
